What was measured:
[1] = molecular target: Epidermal growth factor receptor and ErbB2 (HER1 and HER2) (Homo sapiens) (UniProt P04626+P00533); experiment: Selectivity for erbB2 over EGFR; type: protein assay
How it was run: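 Cell selectivity: IC50 ratio between two NIH3T3 lines run under identical conditions, one carrying human EGFR and one carrying the EGFR-extracellular/erbB2-intracellular chimera. Each line takes 2 h inhibitor, then 15 min human recombinant EGF. Phosphotyrosine measured with HRP-PY-54 and TMB at 450 nm.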

[2] = molecular target: T1, Receptor tyrosine-protein kinase erbB-2 (Homo sapiens, UniProt P04626); experiment: Inhibition of erbB2 in NH3T3 cells; type: cell-based
T1 sequence (P04626 whole entry, the tested form may be a part): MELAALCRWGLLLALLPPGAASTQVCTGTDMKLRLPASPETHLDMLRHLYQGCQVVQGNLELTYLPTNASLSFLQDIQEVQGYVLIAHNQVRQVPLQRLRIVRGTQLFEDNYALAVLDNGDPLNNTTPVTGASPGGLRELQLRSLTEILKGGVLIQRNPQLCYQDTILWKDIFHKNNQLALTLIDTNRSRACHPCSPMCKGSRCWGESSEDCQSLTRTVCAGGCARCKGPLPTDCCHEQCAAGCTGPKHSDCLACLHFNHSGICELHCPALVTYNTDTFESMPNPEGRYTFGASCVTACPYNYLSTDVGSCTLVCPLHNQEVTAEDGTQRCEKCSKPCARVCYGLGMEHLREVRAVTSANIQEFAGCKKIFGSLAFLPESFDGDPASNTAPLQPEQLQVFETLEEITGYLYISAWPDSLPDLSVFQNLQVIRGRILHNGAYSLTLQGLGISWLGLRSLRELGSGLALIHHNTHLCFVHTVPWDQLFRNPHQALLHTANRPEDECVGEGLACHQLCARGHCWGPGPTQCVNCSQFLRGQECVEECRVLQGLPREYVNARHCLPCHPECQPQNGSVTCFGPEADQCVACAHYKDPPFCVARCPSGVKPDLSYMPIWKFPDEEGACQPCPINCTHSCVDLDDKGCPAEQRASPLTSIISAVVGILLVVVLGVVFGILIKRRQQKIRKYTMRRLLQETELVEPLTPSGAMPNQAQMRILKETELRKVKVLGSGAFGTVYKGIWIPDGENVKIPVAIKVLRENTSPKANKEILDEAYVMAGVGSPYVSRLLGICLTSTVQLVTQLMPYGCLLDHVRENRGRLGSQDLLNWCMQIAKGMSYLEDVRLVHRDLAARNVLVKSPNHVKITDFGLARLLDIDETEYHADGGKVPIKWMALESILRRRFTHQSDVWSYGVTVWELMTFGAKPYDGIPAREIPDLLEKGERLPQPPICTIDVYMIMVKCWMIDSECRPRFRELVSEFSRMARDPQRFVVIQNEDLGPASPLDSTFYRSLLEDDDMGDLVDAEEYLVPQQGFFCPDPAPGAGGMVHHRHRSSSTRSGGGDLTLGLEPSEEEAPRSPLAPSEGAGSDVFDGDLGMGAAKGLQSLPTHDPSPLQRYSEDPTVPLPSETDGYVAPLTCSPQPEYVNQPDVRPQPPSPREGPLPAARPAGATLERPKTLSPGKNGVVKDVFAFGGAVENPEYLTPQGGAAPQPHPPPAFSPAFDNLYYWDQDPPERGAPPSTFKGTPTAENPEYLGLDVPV
How it was run: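 NIH3T3 cells expressing a chimera of EGFR extracellular and erbB2 intracellular domains are plated, exposed to inhibitor for 2 h, then stimulated with human recombinant EGF for 15 min. Receptor phosphotyrosine read with HRP-PY-54 antibody and TMB, A450. IC50 is the mean of at least two experiments.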

[3] = molecular target: T1, Receptor tyrosine-protein kinase erbB-2; experiment: Inhibition of erbB2 expressed in Sf9 cells
How it was run: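 GST-tagged erbB2 intracellular domain (residues 675–1255) made in baculovirus/Sf9 and purified; ~15 ng enzyme phosphorylates poly(Glu,Tyr) with 1 mM ATP plus inhibitor over 6 min. Phosphotyrosine detected by HRP-PY-54 antibody and TMB, A450. IC50 is the mean of at least two experiments.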

[4] = Volume of distribution in rat at 2 mg/kg, iv; type: ADME, organism-based; set-up: dose 2 mg/kg, route intravenous; settings: in vivo, read-out: Vdss
How it was run: (§1)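 Single 2 mg/kg IV dose (HCl salt) to define clearance, volume of distribution and half-life; oral arm given 5 mg/kg in 0.5% methylcellulose to derive bioavailability (F).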

[5] = Clearance in rat at 2 mg/kg, iv; type: ADME, organism-based; set-up: dose 2 mg/kg, route intravenous; settings: in vivo; how it was run: as §1
[6] = Half life in rat at 2 mg/kg, iv after 1 hr; type: ADME, organism-based; set-up: dose 2 mg/kg, route intravenous; settings: in vivo; how it was run: as §1
[7] = Bioavailability in rat at 5 mg/kg, po; type: ADME, organism-based; settings: in vivo; how it was run: as §1

Cc1cc(Nc2ncnc3cnc(NCCN4CCOCC4)cc23)ccc1Oc1ccc(C(=O)NCC(C)(C)C)cc1
Selectivity ratio [1]: 230
IC50 [2]: 15 nM
IC50 [3]: 280 nM

COCCOc1ccc2ncnc(Nc3ccc(OC4CCN(C(=O)CC(C)(C)C)CC4)c(C)c3)c2c1
Selectivity ratio [1]: > 500
IC50 [2]: 19 nM
IC50 [3]: 120 nM

COCC(=O)NCC#Cc1ccc2ncnc(Nc3ccc(OC4CCN(C(=O)c5cccc(Cl)c5)CC4)c(C)c3)c2c1
Selectivity ratio [1]: 92
IC50 [2]: 75 nM
IC50 [3]: 210 nM

COCC(=O)NCC#Cc1ccc2ncnc(Nc3ccc(Oc4cccc(C(=O)NCC(C)(C)C)c4)c(C)c3)c2c1
Selectivity ratio [1]: 91
IC50 [2]: 110 nM
IC50 [3]: 130 nM

Cc1cc(Nc2ncnc3cnc(N(C)C)cc23)ccc1Oc1ccc(C(=O)NCC(C)(C)C)cc1
Selectivity ratio [1]: > 770
IC50 [2]: < 10 nM
IC50 [3]: 48 nM

COCC(=O)NCC#Cc1ccc2ncnc(Nc3ccc(Oc4cccc(C(=O)NC(C)(C)C)c4)c(C)c3)c2c1
Selectivity ratio [1]: 250
IC50 [2]: 30 nM
IC50 [3]: 18 nM

Cc1cc(Nc2ncnc3cnc(N4CCOCC4)cc23)ccc1OC1CCN(C(=O)CC(C)(C)C)CC1
Selectivity ratio [1]: > 1000
IC50 [2]: < 10 nM
IC50 [3]: 23 nM

Cc1cc(Nc2ncnc3cnc(N4CCN(C)CC4)cc23)ccc1Oc1ccc(C(=O)NCC(C)(C)C)cc1
Selectivity ratio [1]: > 660
IC50 [2]: 15 nM
IC50 [3]: 130 nM

COCC(=O)NCC#Cc1ccc2ncnc(Nc3ccc(OC4CCN(C)CC4)c(C)c3)c2c1
IC50 [3]: > 10000 nM

COCC(=O)NCC#Cc1ccc2ncnc(Nc3ccc(OC4CCN(C(=O)Nc5c(F)cccc5F)CC4)c(C)c3)c2c1
Selectivity ratio [1]: > 53
IC50 [2]: 190 nM
IC50 [3]: 76 nM

COCC(=O)NCC#Cc1ccc2ncnc(Nc3ccc(Oc4ccc(C(=O)Nc5ccccc5)cc4)c(C)c3)c2c1
IC50 [3]: > 10000 nM

COCCOc1ccc2ncnc(Nc3ccc(OC4CCN(C(=O)C5CCCC5)CC4)c(C)c3)c2c1
Selectivity ratio [1]: > 350
IC50 [2]: 29 nM
IC50 [3]: 44 nM

CNc1cc2c(Nc3ccc(Oc4ccc(C(=O)NCC(C)(C)C)cc4)c(C)c3)ncnc2cn1
Selectivity ratio [1]: 230
IC50 [2]: 13 nM
IC50 [3]: 30 nM

COCCOc1cc2ncnc(Nc3ccc(OC4CCN(C(=O)CC(C)(C)C)CC4)c(C)c3)c2cc1OCCOC
Selectivity ratio [1]: 11
IC50 [2]: 530 nM
IC50 [3]: 260 nM

Cc1cc(Nc2ncnc3cnc(N4CCOCC4)cc23)ccc1OC1CCN(C(=O)Nc2c(F)cccc2F)CC1
Selectivity ratio [1]: 210
IC50 [2]: 16 nM
IC50 [3]: 7 nM

COCC(=O)NCC#Cc1ccc2ncnc(Nc3ccc(OC4CCN(C(C)=O)CC4)c(C)c3)c2c1
IC50 [3]: > 10000 nM

CNC(=O)c1cccc(Oc2ccc(Nc3ncnc4ccc(C#CCNC(=O)COC)cc34)cc2C)c1
IC50 [3]: > 10000 nM

Cc1cc(Nc2ncnc3cnc(N4CCCC4)cc23)ccc1Oc1ccc(C(=O)NCC(C)(C)C)cc1
Selectivity ratio [1]: > 100
IC50 [2]: < 10 nM
IC50 [3]: 36 nM

COCC(=O)NCC#Cc1ccc2ncnc(Nc3ccc(Oc4cccc(C(=O)NC5CCC5)c4)c(C)c3)c2c1
Selectivity ratio [1]: > 64
IC50 [2]: 160 nM
IC50 [3]: 230 nM

Cc1cc(Nc2ncnc3cnc(N(C)C)cc23)ccc1OC1CCN(C(=O)Nc2c(F)cccc2F)CC1
Selectivity ratio [1]: 68
IC50 [2]: 20 nM
IC50 [3]: 21 nM

COCC(=O)NCC#Cc1ccc2ncnc(Nc3ccc(Oc4ccc(C(=O)N(C)C)cc4)c(C)c3)c2c1
IC50 [3]: > 10000 nM

COCC(=O)NCC#Cc1ccc2ncnc(Nc3ccc(OC4CCN(C(=O)COC)CC4)c(C)c3)c2c1
IC50 [3]: > 10000 nM

Cc1cc(Nc2ncnc3ccc(OCCCN4CCOCC4)cc23)ccc1OC1CCN(C(=O)CC(C)(C)C)CC1
Selectivity ratio [1]: > 290
IC50 [2]: 34 nM
IC50 [3]: 75 nM

COCC(=O)NCC#Cc1ccc2ncnc(Nc3ccc(Oc4ccc(C(=O)NCC(C)(C)C)cc4)c(C)c3)c2c1
Selectivity ratio [1]: 200
IC50 [2]: 23 nM
IC50 [3]: 140 nM

COc1cc2ncnc(Nc3ccc(OC4CCN(C(=O)CC(C)(C)C)CC4)c(C)c3)c2cc1OC
Selectivity ratio [1]: > 130
IC50 [2]: 76 nM
IC50 [3]: 100 nM

CNc1cc2c(Nc3ccc(OC4CCN(C(=O)Nc5c(F)cccc5F)CC4)c(C)c3)ncnc2cn1
Selectivity ratio [1]: 25
IC50 [2]: 180 nM
IC50 [3]: 25 nM

Cc1cc(Nc2ncnc3cnc(N4CCOCC4)cc23)ccc1OC1CCN(C(=O)C2CCCC2)CC1
Selectivity ratio [1]: > 300
IC50 [2]: 33 nM
IC50 [3]: 18 nM
Vd [4]: 0.2 L/kg
clearance [5]: 2.5 mL/min/kg
half-life [6]: 1 h
bioavailability [7]: 54%

COc1ccc2ncnc(Nc3ccc(OC4CCN(C(=O)CC(C)(C)C)CC4)c(C)c3)c2c1
IC50 [3]: 96 nM

COCCOc1cc2ncnc(Nc3ccc(OC4CCN(C(=O)Nc5c(F)cccc5F)CC4)c(C)c3)c2cc1OCCOC
Selectivity ratio [1]: 6.5
IC50 [2]: 840 nM
IC50 [3]: 230 nM

COCC(=O)NCC#Cc1ccc2ncnc(Nc3ccc(Oc4cccc(C(=O)N(C)C)c4)c(C)c3)c2c1
IC50 [3]: > 10000 nM

COCC(=O)NCC#Cc1ccc2ncnc(Nc3ccc(OC4CCN(C(=O)C5CCCO5)CC4)c(C)c3)c2c1 (stereo unspecified)
IC50 [2]: 2900 nM
IC50 [3]: 550 nM

CNC(=O)c1ccc(Oc2ccc(Nc3ncnc4ccc(C#CCNC(=O)COC)cc34)cc2C)cc1
IC50 [3]: > 10000 nM

Cc1cc(Nc2ncnc3cnc(N(C)C)cc23)ccc1OC1CCN(C(=O)CC(C)(C)C)CC1
Selectivity ratio [1]: > 230
IC50 [2]: < 10 nM
IC50 [3]: 51 nM

COCCOc1cc2ncnc(Nc3ccc(OC4CCN(C(=O)C5CCCC5)CC4)c(C)c3)c2cc1OCCOC
Selectivity ratio [1]: > 19
IC50 [2]: 530 nM
IC50 [3]: 77 nM

COc1cc2ncnc(Nc3ccc(OC4CCN(C(=O)Nc5c(F)cccc5F)CC4)c(C)c3)c2cc1OC
Selectivity ratio [1]: 23
IC50 [2]: 67 nM
IC50 [3]: 19 nM

COCC(=O)NCC#Cc1ccc2ncnc(Nc3ccc(Oc4ccc(C(=O)NC(C)(C)C)cc4)c(C)c3)c2c1
IC50 [3]: > 10000 nM

COCCOc1ccc2ncnc(Nc3ccc(OC4CCN(C(=O)Nc5c(F)cccc5F)CC4)c(C)c3)c2c1
Selectivity ratio [1]: > 300
IC50 [2]: 33 nM
IC50 [3]: 27 nM

COCC(=O)NCC#Cc1ccc2ncnc(Nc3ccc(OC4CCN(C(=O)C5CCC5)CC4)c(C)c3)c2c1
Selectivity ratio [1]: > 200
IC50 [2]: 51 nM
IC50 [3]: 150 nM

COc1cc2ncnc(Nc3ccc(Oc4ccc(C(=O)NCC(C)(C)C)cc4)c(C)c3)c2cc1OC
Selectivity ratio [1]: 1
IC50 [2]: 310 nM
IC50 [3]: 77 nM

COCC(=O)NCC#Cc1ccc2ncnc(Nc3ccc(OC4CCNCC4)c(C)c3)c2c1
IC50 [3]: > 10000 nM

COCC(=O)NCC#Cc1ccc2ncnc(Nc3ccc(Oc4cccc(C(=O)Nc5ccccc5)c4)c(C)c3)c2c1
IC50 [3]: 140 nM

COCC(=O)NCC#Cc1ccc2ncnc(Nc3ccc(OC4CCN(C(=O)CC(C)(C)C)CC4)c(C)c3)c2c1
Selectivity ratio [1]: 400
IC50 [2]: 16 nM
IC50 [3]: 94 nM

Cc1cc(Nc2ncnc3ccc(OCCCN4CCOCC4)cc23)ccc1OC1CCN(C(=O)Nc2c(F)cccc2F)CC1
Selectivity ratio [1]: 32
IC50 [2]: 55 nM
IC50 [3]: 55 nM

COc1ccc2ncnc(Nc3ccc(OC4CCN(C(=O)Nc5c(F)cccc5F)CC4)c(C)c3)c2c1
Selectivity ratio [1]: 11
IC50 [2]: 250 nM
IC50 [3]: 46 nM
